Assay [1] concerns A549. As to the kind of experiment: Induction of apoptosis in human A549 cells assessed as increase in BIM level after 48 hrs by Western blot analysis. In kind it is functional, cell-based. Summed up:
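Western blotting. Cells were seeded at 6 × 10⁵ per 60 mm dish overnight, then treated with a dose series at 37 °C in 5% CO2 for 48 h. RIPA lysates were BCA-quantified and 25–50 μg was resolved by SDS-PAGE onto PVDF. Membranes were blocked in TBS/T with 5% milk, probed with primary antibody overnight at 4 °C and HRP secondary at 1:2000 for 1 h, and detected by ECL.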
In general terms: In western blotting, separated proteins are transferred to a membrane and probed.

The test system of assay [2] is A549. As to the kind of experiment: Induction of apoptosis in human A549 cells at 10 uM after 48 hrs by FACS analysis. In kind it is functional, cell-based. (A flow cytometer gives signals particle by particle.)
Assay [3] deals with HCT-116. As to the kind of experiment: Induction of phosphorylation of Akt in human HCT116 cells at 1 to 10 uM after 3 hrs by Western blot analysis. The class given is functional, cell-based. Summed up:
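Dose-response phospho-blotting. A549 or HCT-116 cells were seeded at 6 × 10⁵ per dish overnight and treated for 3 h at 37 °C. Phospho-Akt, JNK, p38 and ERK1/2 were probed by western blot of RIPA lysates (25–50 μg, SDS-PAGE, PVDF, primary antibody overnight at 4 °C, HRP secondary 1:2000, ECL).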

Assay [4] has as its system HCT-116. As to the kind of experiment: Induction of apoptosis in human HCT116 cells at 10 uM after 48 hrs by FACS analysis. The class given is functional, cell-based.
The subject of assay [5] is A549. As to the kind of experiment: Induction of ROS production in human A549 cells at 2 uM after 3 hrs by DCF-DA staining-based fluorescence assay relative to DMSO treated control. In kind it is functional. Summed up: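 For high-content imaging, A549 cells were seeded at 1 × 10⁴ per well in 96-well format and grown 18–24 h. Compound was applied for 3 h, followed by 10 μM DCF-DA for 30 min. Cells were fixed in 4% formaldehyde for 20 min and washed twice with PBS. Fluorescence was detected and quantified with an Operetta system.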

In assay [6] the test system is A549. As to the kind of experiment: Increase in oxidized […] level in human A549 cells at 10 uM after 4 hrs by luminescence assay. The class given is functional, cell-based. In outline:
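Cellular GSH and GSSG levels were measured in A549 cells after 4 h of compound treatment.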

A short description of assay [7]: Induction of ROS production in HFF1 cells at 2 uM after 3 hrs by DCF-DA staining-based fluorescence assay relative to DMSO treated control. In kind it is functional, cell-based. As to conditions: Homo sapiens, HFF-1. Summed up:
(§1)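 HFF-1 fibroblasts were grown on cover glass at 1 × 10⁶ per well for 18–24 h and exposed to compound for 3 h. They were then stained with 10 μM DCF-DA for 30 min. Cells were fixed in 4% formaldehyde for 20 min, PBS-washed and imaged by fluorescence microscopy.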

A short description of assay [8]: Induction of ROS production in HFF1 cells at 10 uM after 3 hrs by DCF-DA staining-based fluorescence assay relative to DMSO treated control. The class given is functional, cell-based. As to conditions: Homo sapiens, HFF-1. In outline: as §1
Assay [9] has as its system A549. As to the kind of experiment: Induction of ROS production in human A549 cells after 3 hrs by DCF-DA staining-based fluorescence assay. The class given is functional, cell-based. In outline: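 For probe imaging, A549 cells were seeded on cover glass at 1 × 10⁶ per well and grown 18–24 h. They were treated for 3 h, then stained 30 min with 10 μM DCF-DA, DHE or APF. Cells were fixed in 4% formaldehyde for 20 min, washed twice with PBS and viewed by fluorescence microscopy.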

Active and inactive are the calls of the source. The rule behind the calls is not given here.

Regarding `CCCCCC/C=C\CCCCc1cc(O)cc(OC)c1O`, the Activity result in the assay with A549 [1] is “Dose-dependent effect”. The outcome in the assay on A549 [2], with HCT-116 [3] and with HCT-116 [4] was Active. Further, the “fold change (FC)” value in the assay on A549 [5] stood at 1.1.
Turning to `CCCCCC/C=C\CCCCCCCCCc1cc(O)cc(OC)c1O`, the result with A549 [6], in the assay on HCT-116 [3] and in the assay with A549 [9] was Active. In the assay on A549 [1], the Activity entry was “Dose-dependent effect”. Besides, the outcome in assay [7] and in assay [8] was inactive. Further, in the assay on A549 [5], the “fold change (FC)” value was determined as 5.1.

The values above are taken from ChEMBL document CHEMBL3425457, “Identification of Novel ROS Inducers: Quinone Derivatives Tethered to Long Hydrocarbon Chains” (J Med Chem, 2015).
